Legend:
CEM cells [1] = experiment: Mitochondrial membrane potential; assay type: cell-based, human
In short: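 CEM cells grown in RPMI with 10% heat-inactivated FBS at 37 °C, 5% CO2, then given 1 µM final test compound for 6 and 8 h. Stained with JC-1 (MitoProbe) per kit protocol: red aggregates mean polarized mitochondria, green monomers mean depolarized. Green cells scored by flow cytometry, about 10,000 events per sample. Controls were 50 µM CCCP, 1% v/v DMSO and untreated cells. Triplicates, mean ± standard deviation; two-tailed paired t-test.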

caspase-3 = experiment: Live-cell detection of intracellular caspase-3 activation; assay type: cell-based, human; settings: CEM cells, 1 µM, 8 h
In short: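 CEM cells in RPMI with 10% heat-inactivated FBS and penicillin/streptomycin, 37 °C, 5% CO2, seeded at 50,000 per well. Exposed to 1 µM test compound (DMSO dilutions) for 8 h, then labelled with fluorogenic NucView 488 caspase-3/7 live-cell substrate. Green-positive cells counted by flow cytometry, about 10,000 events per sample. Controls were 50 µM CCCP, 1% v/v DMSO and untreated cells. Mean ± standard deviation; two-tailed paired t-test.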

CEM cells [2] = experiment: Annexin V/PI apoptosis/necrosis assay; assay type: cell-based, human; settings: 72 h
In short: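 CEM cells in RPMI/10% heat-inactivated FBS, 50,000 per well, rested 1 h, then dosed from DMSO dilutions; 72 h, 37 °C, 5% CO2. Collected on ice, annexin V-FITC/PI in binding buffer 15 min on ice, dark; ~10,000 events by flow. Apoptotic = early+late annexin-positive; PI-only = necrotic. Controls: untreated, 1% DMSO, 1 mM H2O2. Four wells; three independent experiments.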

[3] = Solubility observation in cell culture medium; assay type: physicochemical; settings: cell culture medium (aqueous environment)

## N#CC(C#N)=NNc1cccc(Cl)c1 [CCCP, carbonyl cyanide 3-chlorophenylhydrazone, reference compound]
CEM cells [1]; 50 µM, positive control
  mitochondrial depolarization (JC-1 green signal): strongly induced mitochondrial depolarization

## CCCCCCCCCCCC(=O)c1cc(O)c2ccccc2c1O [Compound 3, 2-Dodecanoyl-1,4-naphthohydroquinone]
caspase-3
  caspase-3 activation: has a tendency to induce cytotoxicity via caspase-3 activation
CEM cells [2]; 10 µM
  apoptosis (annexin V-FITC positive cells, early + late): 95.35%
  mode of cell death (apoptosis vs necrosis): preferentially induce cell death via apoptosis
CEM cells [1]; 1 µM, 6 and 8 h
  mitochondrial depolarization (JC-1 green signal): induced a significant increase in mitochondrial depolarization from 6 to 8 h

## CCC(=O)c1cc(O)c2ccccc2c1O [Compound 4, 2-Propanoyl-1,4-naphthohydroquinone]
[3]
  solubility in cell culture medium: generated insoluble crystals when added to the cell culture medium

## C/C=C/C(=O)c1cc(O)c2ccccc2c1O [Compound 7, 2-Crotonyl-1,4-naphthohydroquinone]
CEM cells [2]; 50 µM
  apoptosis (annexin V-FITC positive cells, early + late): 1.7%
  mode of cell death (apoptosis vs necrosis): elicited a substantial amount of necrosis instead of apoptosis

Reference: article PMC4215946 (Bioorganic & medicinal chemistry, 2013)
